Measured values from different studies.
Lines come from different studies, so protocols differ.
BRAF V600E: Serine/threonine-protein kinase B-raf (BRAF, Homo sapiens, UniProt P15056, V600E)
BRAF: Serine/threonine-protein kinase B-raf (BRAF, Homo sapiens, UniProt P15056)

Structure (SMILES)	target	assay	setting	remaining binding [%]
CN(CCCC(F)(F)F)c1nccc(-c2cnn3ncccc23)n1	BRAF V600E	binding	1 µM	100
Cc1nc(Cc2cccc(C(F)(F)F)c2)sc1-c1ccc(C(N)=O)nc1	BRAF	cell-free assay, competition with immobilised ligand	1 µM	73
O=C(NCCCN1CCOCC1)c1ccc(Nc2nccc(-c3cc4ccccc4s3)n2)cc1	BRAF V600E	binding, competition with immobilised ligand	1 µM	67
CCN1CCN(Cc2ccc(C(=O)Nc3ccc(C)c(Oc4ccc5c(c4)CC(=O)N5)c3)cc2C(F)(F)F)CC1	BRAF V600E	binding, competition with immobilised ligand	1 µM	28
O=C(NCCCN1CCOCC1)c1ccc(Nc2ncc(Cl)c(-c3ccc(Cl)s3)n2)cc1	BRAF	binding, competition with immobilised ligand	1 µM	100
C[C@@H]1CN(c2cc(-c3n[nH]c4ccc(OC5(C)CC5)cc34)ncn2)C[C@H](C)O1	BRAF V600E	cell-free assay, competition with immobilised ligand	0.1 µM	89
N[C@H]1CCN(c2nccc(-c3cnn4ncccc34)n2)C1	BRAF V600E	binding	1 µM	92
Cc1cnc(Nc2ccc(C(=O)N3CCC(N4CCCC4)CC3)cc2)nc1-c1cc2ccccc2s1	BRAF V600E	binding, competition with immobilised ligand	1 µM	32
CN(C)C(=O)Cn1cc(-c2nc(C3(c4ccc(-c5cnc(N)nc5)cc4)CC3)no2)cn1	BRAF	cell-free assay, competition with immobilised ligand	1 µM	88
CC1CCCN1c1nccc(-c2cnn3ncccc23)n1 (stereo not shown)	BRAF V600E	binding	1 µM	100
c1cncc(-c2cccc(Nc3nccc(NC4CCCCC4)n3)c2)c1	BRAF	binding, competition with immobilised ligand	10 µM	69
CN1CCN(c2ccc(Nc3nccc(-c4ccccc4)n3)cc2C(F)(F)F)CC1	BRAF V600E	binding	10 µM	31
COc1cnc(Nc2cccc(S(N)(=O)=O)c2)nc1N1CCN(c2ccccc2)C(=O)C1	BRAF V600E	binding, competition with immobilised ligand	1 µM	84
NS(=O)(=O)c1cc(NC(=O)C2(c3ccccc3Cl)CC2)ccc1Oc1cccc(Cl)c1	BRAF	cell-free assay, competition with immobilised ligand	1 µM	71
O=C(c1ccc(Nc2ncc(Cl)c(-c3cc4ccccc4s3)n2)cc1)N1CCC(N2CCCC2)CC1	BRAF V600E	binding, competition with immobilised ligand	1 µM	56
CNCc1ccccc1-c1csc([C@H](C)Nc2nc(C)nc3cc(OC)c(OC)cc23)c1	BRAF	cell-free assay, competition with immobilised ligand	1 µM	97
CNC(=O)[C@@H]1CC[C@@H](n2c(-c3ccc4cnccc4c3)nc3ccc(C(=O)NCc4cccc(C(N)=O)c4)cc32)C1	BRAF	binding, competition with immobilised ligand	1 µM	100
O=C(c1ccc(Nc2nccc(-c3cc4ccccc4s3)n2)cc1)N1CCC(N2CCCC2)CC1	BRAF	binding, competition with immobilised ligand	1 µM	38
FC(F)(F)Oc1cccc(-c2cnc3ccc(-c4ccncc4)nn23)c1	BRAF	cell-free assay, competition with immobilised ligand	5 µM	32

Structure (SMILES)	target	assay	setting	remaining binding [%]
O=C(c1ccc(Nc2ncc(Cl)c(-c3ccc(Cl)s3)n2)cc1)N1CCC(N2CCCC2)CC1	BRAF	binding, competition with immobilised ligand	1 µM	65
C[C@@H](c1ccc(-n2cnc3c(N)ncnc32)cc1)N1CCc2nn(C)c(Cc3ccccc3)c2C1=O	BRAF V600E	binding, competition with immobilised ligand	0.1 µM	76
C[C@H]1CCN(c2nccc(-c3cnn4ncccc34)n2)C1	BRAF V600E	binding	1 µM	93
C=CC(=O)N1CCC(C(=O)NCC(=O)N2CCN(c3nc(-c4cnc(N)nc4C(F)F)nc(N4CCOCC4)n3)CC2)CC1	BRAF V600E	binding, competition with immobilised ligand	1 µM	89
O=C(Nc1c[nH]nc1C(=O)NC1CCNCC1)c1cc(F)cc(F)c1	BRAF V600E	binding, competition with immobilised ligand	1 µM	100
Cc1cnn2ncc(-c3ccnc(N(C)C)n3)c2c1	BRAF	binding	1 µM	82
COc1ccc2cc(OCC3(C(=O)O)CN(C(=O)c4ccc(F)cc4)C3)ccc2c1	BRAF V600E	cell-free assay, competition with immobilised ligand	1 µM	100
c1cnn2ncc(-c3ccnc(N4CCC45COC5)n3)c2c1	BRAF	binding	1 µM	56
COc1cnc(Nc2cccc(S(N)(=O)=O)c2)nc1N1CCN(c2ccccc2)CC1	BRAF V600E	binding, competition with immobilised ligand	1 µM	82
CN(c1nccc(-c2cnn3ncccc23)n1)C1CC1	BRAF V600E	binding	1 µM	100
COc1ncc2cc3ccccc3nc2c1C#N	BRAF	cell-free assay, competition with immobilised ligand	5 µM	100
CN(C)c1nccc(-c2cnn3ncccc23)n1	BRAF	binding	1 µM	74
Cc1cc(-n2nc(Cc3cc(F)cc(C(F)(F)F)c3)nc2C)ccc1C(N)=O	BRAF	cell-free assay, competition with immobilised ligand	1 µM	86
N#Cc1ccccc1CSc1nnc2c(n1)[nH]c1ccccc12	BRAF V600E	binding, competition with immobilised ligand	10 µM	100
C[C@@H]1CN(c2ccc3ncc(-c4ccc5[nH]nc(C6CC6)c5c4)n3n2)C[C@H](C)O1	BRAF	binding, competition with immobilised ligand	50 nM	91
O=C(NCC1CCOCC1)c1n[nH]cc1NC(=O)c1c(F)cccc1F	BRAF	binding, competition with immobilised ligand	1 µM	93
Cc1cc(NC(=O)c2cccc(S(F)(F)(F)(F)F)c2)cc(-n2ccn3nc(-c4cccnc4)cc23)c1	BRAF V600E	cell-free assay, competition with immobilised ligand	1 µM	24.4
Nc1ncc2c(n1)-c1c([nH]c3ccc(C#CC4CC4)cc13)CCCC2	BRAF	binding, competition with immobilised ligand	1 µM	100
